Source: ChEMBL document CHEMBL2034880, “Synthesis and biological evaluation of pyrimidine-based dual inhibitors of human epidermal growth factor receptor 1 (HER-1) and HER-2 tyrosine kinases” (J Med Chem, 2012)

What was measured:
NCI-H1975 = experiment: Cytotoxicity against human NCI-H1975 cells expressing EGFR L858R/T790M mutant after 72 hrs by SRB assay; assay type: functional, cell-based; details: NCI-H1975, 72 h
Outline: (§1)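 NCI-N87, NCI-H1781 and NCI-H1975 grown in RPMI with 1 mM sodium pyruvate under 5% CO2. JIMT-1 grown in DMEM (4.5 g/L glucose) under 5% CO2. All media contained 10% FBS and 1% penicillin-streptomycin, 37 °C. Growth inhibition/GI50 read-out was run per a cited earlier protocol.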

NCI-N87 = experiment: Cytotoxicity against human NCI-N87 cells expressing HER-2 after 72 hrs by SRB assay; assay type: functional, cell-based; details: NCI-N87, 72 h
Outline: as §1, with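 “Culture conditions: MDA-MB-361 and MDA-MB-453 grown in L-15 without CO2. NCI-N87, NCI-H1781” for “NCI-N87, NCI-H1781”, “5% CO2. MDA-MB-175 grown in L-15 without CO2. All media” for “5% CO2. All media”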

MDA-MB-361 = experiment: Cytotoxicity against ER activated human MDA-MB-361 cells expressing Her-2, Src and PIK3CA mutant after 72 hrs by SRB assay; assay type: functional, cell-based; details: MDA-MB-361, 72 h
Outline: as §1, with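 “Culture conditions: MDA-MB-361 and MDA-MB-453 grown in L-15 without CO2. NCI-N87, NCI-H1781” for “NCI-N87, NCI-H1781”, “5% CO2. MDA-MB-175 grown in L-15 without CO2. All media” for “5% CO2. All media”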

[1] = Cytotoxicity against human JIMT1 cells expressing low HER-2 after 72 hrs by SRB assay; assay type: functional, cell-based; details: JIMT-1, 72 h
Outline: as §1, with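 “Culture conditions: MDA-MB-361 and MDA-MB-453 grown in L-15 without CO2. NCI-N87, NCI-H1781” for “NCI-N87, NCI-H1781”, “5% CO2. MDA-MB-175 grown in L-15 without CO2. All media” for “5% CO2. All media”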

[2] = Cytotoxicity against human MDA-MB-175 cells expressing Src, Ret and low HER-2 after 72 hrs by SRB assay; assay type: functional, cell-based
Outline: as §1, with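 “Culture conditions: MDA-MB-361 and MDA-MB-453 grown in L-15 without CO2. NCI-N87, NCI-H1781” for “NCI-N87, NCI-H1781”, “5% CO2. MDA-MB-175 grown in L-15 without CO2. All media” for “5% CO2. All media”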

[3] = Cytotoxicity against human NCI-H1781 cells expressing HER-2 G776insV_G/C after 72 hrs by SRB assay; assay type: functional, cell-based; details: NCI-H1781, 72 h
Outline: as §1, with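 “Culture conditions: MDA-MB-361 and MDA-MB-453 grown in L-15 without CO2. NCI-N87, NCI-H1781” for “NCI-N87, NCI-H1781”, “5% CO2. MDA-MB-175 grown in L-15 without CO2. All media” for “5% CO2. All media”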

MDA-MB-453 = experiment: Cytotoxicity against PTEN-deficient human MDA-MB-453 cells expressing HER-2, and PIK3CA mutant after 72 hrs by SRB assay; assay type: functional, cell-based; details: MDA-MB-453, 72 h
Outline: as §1, with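 “Culture conditions: MDA-MB-361 and MDA-MB-453 grown in L-15 without CO2. NCI-N87, NCI-H1781” for “NCI-N87, NCI-H1781”, “5% CO2. MDA-MB-175 grown in L-15 without CO2. All media” for “5% CO2. All media”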

[4] = molecular target: Receptor tyrosine-protein kinase erbB-4 (Homo sapiens, UniProt Q15303); experiment: Inhibition of HER4 preincubated for 10 mins followed by incubation for 30 mins by fluorescence polarization assay
SK-BR-3 = experiment: Cytotoxicity against human SKBR3 cells overexpressing HER-2 gene after 72 hrs by SRB assay; assay type: functional, cell-based; details: SK-BR-3, 72 h
Outline: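 A431 and SK-Br3 cells grown in DMEM (4.5 g/L glucose, 1.5 g/L sodium bicarbonate) with 10% FBS at 37 °C, humidified 5% CO2. Proliferation/growth inhibition IC50 values are means of three independent experiments, each run in duplicate.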

[5] = molecular target: Vascular endothelial growth factor receptor 1 (Homo sapiens, UniProt P17948); experiment: Inhibition of Flt1
Aurora kinase A = Aurora kinase A (Homo sapiens, UniProt O14965); experiment: Inhibition of Aurora A
[6] = molecular target: Receptor tyrosine-protein kinase erbB-2 (Homo sapiens, UniProt P04626); experiment: Inhibition of HER2 preincubated for 10 mins followed by incubation for 30 mins by fluorescence polarization assay
[7] = molecular target: Serine/threonine-protein kinase STK11 (Homo sapiens, UniProt Q15831); experiment: Inhibition of LKB1
Sequence of Serine/threonine-protein kinase STK11 (Q15831 whole entry): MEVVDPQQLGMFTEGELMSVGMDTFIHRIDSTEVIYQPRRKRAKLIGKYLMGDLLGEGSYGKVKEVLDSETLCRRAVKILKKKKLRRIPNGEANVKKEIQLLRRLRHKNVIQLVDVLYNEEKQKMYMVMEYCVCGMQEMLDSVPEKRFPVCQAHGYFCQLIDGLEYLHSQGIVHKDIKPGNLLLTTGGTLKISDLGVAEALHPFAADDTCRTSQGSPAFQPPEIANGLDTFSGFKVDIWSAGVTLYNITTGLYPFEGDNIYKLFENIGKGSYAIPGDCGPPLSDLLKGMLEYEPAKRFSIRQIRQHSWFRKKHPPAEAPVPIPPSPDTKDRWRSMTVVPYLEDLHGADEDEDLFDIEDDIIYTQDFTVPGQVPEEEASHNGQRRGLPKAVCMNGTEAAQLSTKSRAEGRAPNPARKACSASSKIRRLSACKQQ

[8] = molecular target: Hepatocyte growth factor receptor (Homo sapiens, UniProt P08581); experiment: Inhibition of MET
[9] = molecular target: Receptor-type tyrosine-protein kinase FLT3 (Homo sapiens, UniProt P36888); experiment: Inhibition of Flt3
Insulin receptor = Insulin receptor (Homo sapiens, UniProt P06213); experiment: Inhibition of IR
Sequence of Insulin receptor (P06213 28-758 limits assumed): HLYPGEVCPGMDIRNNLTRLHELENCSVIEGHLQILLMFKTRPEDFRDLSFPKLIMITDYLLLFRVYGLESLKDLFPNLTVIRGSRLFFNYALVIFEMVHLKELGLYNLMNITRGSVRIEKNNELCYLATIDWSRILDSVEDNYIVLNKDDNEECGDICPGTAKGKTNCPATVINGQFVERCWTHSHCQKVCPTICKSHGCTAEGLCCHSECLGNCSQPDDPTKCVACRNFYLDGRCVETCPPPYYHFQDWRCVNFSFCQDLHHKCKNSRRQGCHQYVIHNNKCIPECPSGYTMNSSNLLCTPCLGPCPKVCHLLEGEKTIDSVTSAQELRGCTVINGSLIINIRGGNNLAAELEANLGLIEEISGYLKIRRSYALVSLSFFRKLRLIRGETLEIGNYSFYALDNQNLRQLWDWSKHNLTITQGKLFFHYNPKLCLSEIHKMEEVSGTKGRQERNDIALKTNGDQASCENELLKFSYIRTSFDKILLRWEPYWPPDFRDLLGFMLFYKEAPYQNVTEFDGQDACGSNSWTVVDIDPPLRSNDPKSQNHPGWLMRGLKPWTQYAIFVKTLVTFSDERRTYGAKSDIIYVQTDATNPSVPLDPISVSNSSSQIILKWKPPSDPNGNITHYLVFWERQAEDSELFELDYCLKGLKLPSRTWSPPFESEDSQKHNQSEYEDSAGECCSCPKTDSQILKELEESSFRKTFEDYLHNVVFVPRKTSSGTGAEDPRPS
Sequence of Insulin receptor (P06213 763-1382 limits assumed): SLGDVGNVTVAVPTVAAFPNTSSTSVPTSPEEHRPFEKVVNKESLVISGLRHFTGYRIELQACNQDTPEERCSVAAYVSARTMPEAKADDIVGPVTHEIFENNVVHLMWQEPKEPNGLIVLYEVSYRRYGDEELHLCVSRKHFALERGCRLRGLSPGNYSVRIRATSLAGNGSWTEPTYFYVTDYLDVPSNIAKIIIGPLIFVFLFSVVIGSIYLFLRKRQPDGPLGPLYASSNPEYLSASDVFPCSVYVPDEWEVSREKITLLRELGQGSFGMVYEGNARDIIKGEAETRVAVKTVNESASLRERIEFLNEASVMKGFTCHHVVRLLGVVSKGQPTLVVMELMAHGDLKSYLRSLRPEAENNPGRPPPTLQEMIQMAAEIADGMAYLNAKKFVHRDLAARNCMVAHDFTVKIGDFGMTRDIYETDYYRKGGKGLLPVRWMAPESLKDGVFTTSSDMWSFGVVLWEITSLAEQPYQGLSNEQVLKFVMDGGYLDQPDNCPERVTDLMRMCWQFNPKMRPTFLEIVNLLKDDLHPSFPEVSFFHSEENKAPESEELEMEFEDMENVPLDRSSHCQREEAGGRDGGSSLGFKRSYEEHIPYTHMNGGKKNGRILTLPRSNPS

[10] = molecular target: Dual specificity mitogen-activated protein kinase kinase 1 (Homo sapiens, UniProt Q02750); experiment: Inhibition of MEK1
[11] = Half life in mouse liver microsomes at 5 uM; details: liver microsomes
[12] = molecular target: Insulin-like growth factor 1 receptor (Homo sapiens, UniProt P08069); experiment: Inhibition of IGF-1R
[13] = Half life in human liver microsomes at 5 uM; details: liver microsomes
[14] = molecular target: Tyrosine-protein kinase SYK (Homo sapiens, UniProt P43405); experiment: Inhibition of Syk
[15] = molecular target: Fibroblast growth factor receptor 1 (Homo sapiens, UniProt P11362); experiment: Inhibition of FGFR1
[16] = Half life in rat liver microsomes at 5 uM; details: liver microsomes
[17] = molecular target: Platelet-derived growth factor receptor beta (Homo sapiens, UniProt P09619); experiment: Inhibition of PDGFRbeta
[18] = molecular target: Tyrosine-protein kinase ABL1 (Homo sapiens, UniProt P00519); experiment: Inhibition of Abl
[19] = molecular target: Cyclin-dependent kinase 1/cyclin B1 (Homo sapiens, UniProt P06493); experiment: Inhibition of CDK1/cyclin B; assay type: protein-complex assay
Sequence of Cyclin-dependent kinase 1/cyclin B1 (P06493 whole entry): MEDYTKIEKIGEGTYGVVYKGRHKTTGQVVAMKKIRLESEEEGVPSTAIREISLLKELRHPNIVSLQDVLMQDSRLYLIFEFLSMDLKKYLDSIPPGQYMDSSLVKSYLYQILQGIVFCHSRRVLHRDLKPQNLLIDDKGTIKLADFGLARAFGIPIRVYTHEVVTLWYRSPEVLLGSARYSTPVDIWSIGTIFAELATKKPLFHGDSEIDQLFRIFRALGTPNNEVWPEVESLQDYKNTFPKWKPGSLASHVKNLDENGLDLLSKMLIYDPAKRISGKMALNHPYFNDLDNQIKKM
Sequence of Cyclin-dependent kinase 1/cyclin B1 (P14635 whole entry, further chain): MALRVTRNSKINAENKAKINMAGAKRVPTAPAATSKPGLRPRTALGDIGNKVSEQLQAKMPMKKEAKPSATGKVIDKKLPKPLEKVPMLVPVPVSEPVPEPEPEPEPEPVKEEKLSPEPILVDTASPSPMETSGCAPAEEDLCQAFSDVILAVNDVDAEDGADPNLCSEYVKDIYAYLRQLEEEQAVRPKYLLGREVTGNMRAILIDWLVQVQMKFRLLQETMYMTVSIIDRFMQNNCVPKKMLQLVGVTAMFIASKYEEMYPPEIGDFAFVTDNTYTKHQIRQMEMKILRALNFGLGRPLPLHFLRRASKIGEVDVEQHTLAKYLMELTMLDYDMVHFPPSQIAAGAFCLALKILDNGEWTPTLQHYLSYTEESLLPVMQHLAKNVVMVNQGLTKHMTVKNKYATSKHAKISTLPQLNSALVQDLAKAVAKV

[20] = molecular target: Platelet-derived growth factor receptor alpha (Homo sapiens, UniProt P16234); experiment: Inhibition of PDGFRalpha
Sequence of Platelet-derived growth factor receptor alpha (P16234 whole entry): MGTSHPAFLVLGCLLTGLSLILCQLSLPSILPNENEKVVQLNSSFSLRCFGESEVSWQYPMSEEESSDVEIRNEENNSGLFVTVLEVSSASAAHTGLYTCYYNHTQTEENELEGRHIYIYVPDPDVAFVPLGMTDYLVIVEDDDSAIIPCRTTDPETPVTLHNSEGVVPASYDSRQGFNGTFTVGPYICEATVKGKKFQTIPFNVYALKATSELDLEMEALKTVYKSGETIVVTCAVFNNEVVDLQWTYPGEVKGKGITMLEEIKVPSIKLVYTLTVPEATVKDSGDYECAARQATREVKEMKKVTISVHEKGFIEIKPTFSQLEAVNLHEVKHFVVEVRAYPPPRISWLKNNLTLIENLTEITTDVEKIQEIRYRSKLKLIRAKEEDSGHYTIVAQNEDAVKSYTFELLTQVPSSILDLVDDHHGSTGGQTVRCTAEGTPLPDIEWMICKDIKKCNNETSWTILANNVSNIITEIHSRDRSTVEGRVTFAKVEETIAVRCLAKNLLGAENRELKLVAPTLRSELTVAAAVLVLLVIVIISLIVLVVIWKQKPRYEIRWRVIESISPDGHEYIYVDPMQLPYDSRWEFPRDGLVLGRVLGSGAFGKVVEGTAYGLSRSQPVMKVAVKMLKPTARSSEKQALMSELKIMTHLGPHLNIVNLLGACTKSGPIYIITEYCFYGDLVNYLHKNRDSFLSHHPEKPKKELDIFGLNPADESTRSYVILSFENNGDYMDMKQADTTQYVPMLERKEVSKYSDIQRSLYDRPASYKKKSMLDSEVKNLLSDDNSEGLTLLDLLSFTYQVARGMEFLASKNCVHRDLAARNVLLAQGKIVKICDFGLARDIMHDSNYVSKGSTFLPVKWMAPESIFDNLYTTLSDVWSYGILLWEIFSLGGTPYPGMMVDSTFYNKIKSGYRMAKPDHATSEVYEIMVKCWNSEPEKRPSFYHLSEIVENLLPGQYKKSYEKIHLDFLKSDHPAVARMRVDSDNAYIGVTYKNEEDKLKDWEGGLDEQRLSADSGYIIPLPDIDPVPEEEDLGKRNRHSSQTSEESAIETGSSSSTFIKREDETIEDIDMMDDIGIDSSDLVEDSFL

Focal adhesion kinase 1 = Focal adhesion kinase 1 (Homo sapiens, UniProt Q05397); experiment: Inhibition of FAK
[21] = Half life in dog liver microsomes at 5 uM; details: liver microsomes
[22] = molecular target: Serine/threonine-protein kinase pim-1 (Homo sapiens, UniProt P11309); experiment: Inhibition of PIM1
Sequence of Serine/threonine-protein kinase pim-1 (P11309 whole entry): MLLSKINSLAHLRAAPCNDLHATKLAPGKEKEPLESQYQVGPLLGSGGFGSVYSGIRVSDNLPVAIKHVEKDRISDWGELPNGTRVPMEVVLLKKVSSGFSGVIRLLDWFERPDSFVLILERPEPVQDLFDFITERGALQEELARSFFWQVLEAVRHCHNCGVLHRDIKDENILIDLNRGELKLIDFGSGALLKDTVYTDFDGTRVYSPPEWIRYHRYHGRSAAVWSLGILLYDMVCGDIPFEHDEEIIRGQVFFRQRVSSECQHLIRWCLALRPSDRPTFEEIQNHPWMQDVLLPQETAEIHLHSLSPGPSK

[23] = molecular target: Tyrosine-protein kinase JAK2 (Homo sapiens, UniProt O60674); experiment: Inhibition of JAK2
Sequence of Tyrosine-protein kinase JAK2 (O60674 whole entry): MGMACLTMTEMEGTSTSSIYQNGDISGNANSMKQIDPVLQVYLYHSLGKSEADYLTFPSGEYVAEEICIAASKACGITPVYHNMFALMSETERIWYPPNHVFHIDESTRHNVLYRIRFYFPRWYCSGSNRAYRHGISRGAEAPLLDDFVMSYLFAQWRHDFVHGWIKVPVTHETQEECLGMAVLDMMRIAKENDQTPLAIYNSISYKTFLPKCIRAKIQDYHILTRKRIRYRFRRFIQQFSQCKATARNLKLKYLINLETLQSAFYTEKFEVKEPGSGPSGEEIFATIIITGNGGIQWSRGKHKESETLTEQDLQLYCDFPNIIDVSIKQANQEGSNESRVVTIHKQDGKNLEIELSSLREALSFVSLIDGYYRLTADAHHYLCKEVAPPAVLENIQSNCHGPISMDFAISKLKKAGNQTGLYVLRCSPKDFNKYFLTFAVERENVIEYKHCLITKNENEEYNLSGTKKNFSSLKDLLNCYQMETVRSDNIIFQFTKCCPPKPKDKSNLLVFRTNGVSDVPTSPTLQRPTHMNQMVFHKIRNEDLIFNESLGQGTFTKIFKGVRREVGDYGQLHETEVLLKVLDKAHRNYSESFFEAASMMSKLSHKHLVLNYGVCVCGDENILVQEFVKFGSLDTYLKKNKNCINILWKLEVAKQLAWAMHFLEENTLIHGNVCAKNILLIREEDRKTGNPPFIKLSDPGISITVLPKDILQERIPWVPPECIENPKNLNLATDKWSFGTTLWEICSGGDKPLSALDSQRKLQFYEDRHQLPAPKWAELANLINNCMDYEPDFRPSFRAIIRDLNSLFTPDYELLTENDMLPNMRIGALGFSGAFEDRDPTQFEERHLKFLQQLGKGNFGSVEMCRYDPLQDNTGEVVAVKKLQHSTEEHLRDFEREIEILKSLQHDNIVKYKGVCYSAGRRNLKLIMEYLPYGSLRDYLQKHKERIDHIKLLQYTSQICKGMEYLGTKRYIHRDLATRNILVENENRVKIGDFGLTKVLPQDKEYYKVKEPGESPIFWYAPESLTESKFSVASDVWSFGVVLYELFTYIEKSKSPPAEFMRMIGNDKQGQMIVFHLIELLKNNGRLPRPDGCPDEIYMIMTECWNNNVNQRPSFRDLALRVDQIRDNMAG

[24] = molecular target: Mast/stem cell growth factor receptor Kit (Homo sapiens, UniProt P10721); experiment: Inhibition of cKIT
[25] = molecular target: 5'-AMP-activated protein kinase catalytic subunit alpha-1 (Homo sapiens, UniProt Q13131); experiment: Inhibition of AMPKalpha1

CS(=O)(=O)CCNCc1ccc(-c2ccc3ncnc(Nc4ccc(OCc5cccc(F)c5)c(Cl)c4)c3c2)o1 [LAPATINIB]
IC50 (NCI-H1975): > 1000 nM | IC50 (NCI-N87): 36 nM | IC50 (MDA-MB-361): 1030 nM | IC50 [1]: > 10000 nM | IC50 [2]: 44.4 nM | IC50 [3]: 3050 nM | IC50 (MDA-MB-453): 555 nM

C=CC(=O)NCc1coc(-c2c(N)ncnc2Nc2ccc(OCc3ccccn3)c(Cl)c2)n1
IC50 [4]: 4 nM | IC50 (SK-BR-3): 0.7 nM | IC50 [5]: > 3000 nM | IC50 (Aurora kinase A): > 3000 nM | IC50 [6]: 22.4 nM | IC50 [7]: > 3000 nM | IC50 [8]: > 3000 nM | IC50 [9]: > 3000 nM | IC50 (Insulin receptor): > 3000 nM | IC50 [10]: > 3000 nM | half-life at 5 µM [11]: 17 min | IC50 [12]: > 3000 nM | half-life at 5 µM [13]: 25 min | IC50 [14]: > 3000 nM | IC50 (MDA-MB-361): 562 nM | IC50 [15]: > 3000 nM | half-life at 5 µM [16]: 23 min | IC50 [17]: > 3000 nM | IC50 [18]: > 3000 nM | IC50 [19]: > 3000 nM | IC50 [20]: > 3000 nM | IC50 (Focal adhesion kinase 1): > 3000 nM | half-life at 5 µM [21]: 46 min | IC50 [22]: > 3000 nM | IC50 [23]: > 3000 nM | IC50 [1]: 1880 nM | IC50 [24]: > 3000 nM | IC50 [25]: > 3000 nM | IC50 [2]: 1.6 nM | IC50 [3]: 22 nM | IC50 (MDA-MB-453): 5 nM
